# TDP2 absorb: blocks human TDP2 phosphodiesterase activity; O95551; recombinant TDP2, T5PNP hydrolysis, p-nitrophenol absorbance 415 nm; inhibition, % at 12.8 µM; 0.34% of 370,000 active; AID 720702;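 active = inhibition above the mean of all tested compounds plus 3 SD, set per campaign, cut at about 25% in these data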
#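 System: recombinant human TDP2 / Amount: 120 nM TDP2 per well / Also added: 5 mM T5PNP chromogenic substrate / Doses: 12.8 µM single point, 1% DMSO / Incubation: 2 h at 37 °C / Detection: p-Nitrophenol epi absorbance / Evaluation: % inhibition relative to enzyme-containing and enzyme-free wells / Repeats: singlicate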
# LEDGF integ inh: blocks HIV-1 LEDGF/p75-dependent DNA integration; 0.64% of 370,000 active; TR-FRET IN-LEDGF/p75 DNA integration, Eu/Cy5; inhibition, % at 3.7 µM;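 active = inhibition above the screen-wide mean plus 3 SD, cut at about 13% in these data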;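 note: signal is the Cy5 over europium emission ratio at 671 and 618 nm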
# MBD2 DNA inh: blocks human MBD2 binding to methylated DNA | TR-FRET, MBD2 binding to methylated oligonucleotide | inhibition, % at 4.4 µM | AID 686964 | Q9UBB5 | 0.31% of 370,000 active; in the data active = inhibition above about 13%
# SIAE primary: blocks human sialic acid acetylesterase. Q9HAT2. SIAE FP-Rh probe binding, fluorescence polarization. inhibition, % at 9.66 µM. 0.69% of 370,000 active. AID 1053197;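 active = inhibition above a cutoff: mean of compounds within the control limits plus 3 SD of those, cut at about 17% in these data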
# PRMT1 FP inh: PRMT1 (human) inhibition, primary screen | recombinant PRMT1, activity-based probe fluorescence polarization | 1.3% of 370,000 active | inhibition, % at 2.79 µM | Q99873;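 active = inhibition above about 21% made by adding two undisclosed values, limit read from the data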
# Target sequence (Q99873 whole entry, looked up): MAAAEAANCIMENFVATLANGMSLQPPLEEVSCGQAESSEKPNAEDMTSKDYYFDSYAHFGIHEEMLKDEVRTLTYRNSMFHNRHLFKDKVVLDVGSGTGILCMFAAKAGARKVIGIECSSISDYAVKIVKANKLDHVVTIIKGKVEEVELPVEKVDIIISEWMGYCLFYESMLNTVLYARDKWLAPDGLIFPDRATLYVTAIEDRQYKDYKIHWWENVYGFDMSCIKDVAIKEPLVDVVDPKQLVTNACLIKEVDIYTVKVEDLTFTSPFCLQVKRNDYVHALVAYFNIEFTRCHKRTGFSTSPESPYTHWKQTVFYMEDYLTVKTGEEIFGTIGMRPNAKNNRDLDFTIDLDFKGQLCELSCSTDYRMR
# UHRF1 MBD2 ctr: UHRF1 methyl-DNA binding inhibition; 0.75% of 370,000 active; Q96T88; inhibition, % at 4.4 µM; UHRF1 binding to methylated oligo, TR-FRET; in the data active = inhibition above about 21%;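 note: UHRF1 SRA domain binding a hemimethylated CpG hairpin DNA probe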
# A number is an active result; i = inactive. Hits are enriched below; roughly 3.3% of the tested compounds scored in any of these assays.
SMILES,TDP2 absorb,LEDGF integ inh,MBD2 DNA inh,SIAE primary,PRMT1 FP inh,UHRF1 MBD2 ctr
COc1cc(NC(=O)C2CCCN(S(=O)(=O)c3ccccc3[N+](=O)[O-])C2)cc(OC)c1 (stereo not given),i,i,i,i,i,i
O=C1CSc2ccc(C(=O)N3CCCC(C(=O)N4CCCCC4)C3)cc2N1 (stereo not given),i,i,i,i,i,i
Oc1sc(C=Nc2ccccc2)c2ccccc12,i,i,i,i,i,i
Cc1ccc(NS(=O)(=O)c2cccc(C(=O)NNC(=O)c3ccco3)c2)c(C)c1,i,i,i,i,i,i
COc1cccc(CC(=O)OCC(=O)NC2(C#N)CCCCC2)c1,i,i,i,i,i,45.8
COc1ccc(NC2=C(NC(C)=O)C(=O)c3ccccc3C2=O)cc1,i,i,i,i,i,i
CC(=O)c1cc(F)c(N2CCN(CCC#N)CC2)cc1C,i,i,i,27,i,i
CCN(CC)CCn1c(SCC(=O)Nc2ccc3c(c2)CCC3)nc2ccccc2c1=O,i,i,i,i,21,i
Clc1ccc(CSc2nnc(-c3cccs3)o2)cc1Cl,i,i,i,i,i,i
CC12CCC(C(=O)N(CC(O)CN3CCN(Cc4ccccc4)CC3)C1=O)C2(C)C (stereo not given),i,i,i,i,i,24
COc1ccc(CN2CN3Cc4ccccc4C3CS2(=O)=O)cc1 (stereo not given),i,i,i,i,i,i
CCCCN(CC)CCNC(=O)c1cn(CCOC)c(=O)c2c1c1ccccc1n2C,i,i,i,i,i,i
CCc1cc(-c2nnn(CCC3COCCO3)c2CC)cc(CC)c1-c1cn(Cc2ccc3ccccc3c2)nn1 (stereo not given),i,i,i,i,i,65
CC(C)c1ccc(S(=O)(=O)N2CCN(CC(=O)c3ccc(O)c(O)c3)CC2)cc1,i,36,i,i,i,i
Cc1ccc(Nc2nc3c([nH]2)c(=O)[nH]c(=O)n3C)cc1,i,45,i,i,i,i
COCCNC(=O)c1c[nH]c2cc(OC)c(OC)cc2c1=O,i,i,i,i,25,i
COc1cccc(NC(=O)Cc2ccccc2)c1,i,i,i,i,i,i
CCN(C(=S)Nc1cccnc1)c1ccccc1,i,i,i,i,i,i
COc1ccc(C(=O)NNc2ccccc2)cc1,i,i,i,i,i,i
COc1ccc(Cn2ccc3ccc(-c4ccc5ccn(Cc6ccc(OC)cc6)c5c4)cc32)cc1,i,i,i,i,i,i
NC(=NCCc1c[nH]c2ccccc12)NC(=O)OCc1ccccc1,i,i,i,i,i,i
CN(C)NC(=S)Nc1ccc2nc(-c3ccccn3)c(-c3ccccn3)nc2c1,i,i,i,i,i,i
O=C1N=C(N2CCCC2C(=O)O)S/C1=C\c1ccco1 (stereo not given),i,27,i,i,i,i
O=C(CC(Nc1ccccc1Cl)C(=O)OCC(=O)c1cccs1)c1ccccc1 (stereo not given),i,i,i,i,21.2,i
COC(=O)[C@]12C[C@H](CC(=O)NCCc3ccccc3OC)C(=O)N(CCc3ccc(OC)c(OC)c3)C1=C[C@H](C(C)(C)C)O[C@@H]2C,i,i,i,i,i,i
SMILES,TDP2 absorb,LEDGF integ inh,MBD2 DNA inh,SIAE primary,PRMT1 FP inh,UHRF1 MBD2 ctr
C[C@@H]1C=C(C(=O)O)O[C@H](OCc2ccc(CO)cc2)C1,i,i,i,i,i,55
CCCCNC(=O)C[C@@H]1C[C@@]2(C(=O)OCC)CCC=C2N(Cc2ccc3c(c2)OCO3)C1=O,i,i,i,i,i,21
COc1ccc(CN2C(=O)COc3ccccc3C2c2nnnn2C2CCCCC2)cc1 (stereo not given),i,i,i,i,i,i
COC(=O)C1=C(C)N(C)C(=NCc2ccc3c(c2)OCO3)NC1c1cccc(F)c1 (stereo not given),i,i,i,i,i,i
COc1cccc(/C=C(\C#N)c2nc3ccccc3[nH]2)c1OCC(=O)O,i,i,i,i,i,i
CNc1ccc(Br)cc(C(=O)/C=C/c2ccc(Cl)cc2Cl)c1=O,i,i,i,i,22,i
CCc1ccccc1NC(=O)CSc1nc2ccccc2n1CC(=O)N1CCCC1,i,i,i,i,i,i
CCOc1ccccc1C1C(C(=O)Nc2ccccc2OC)=C(C)Nc2nc(CCCO)nn21 (stereo not given),i,i,i,i,i,22
O=C(CN1CCN(c2ccccc2F)CC1)c1ccc(O)c(O)c1,i,64,i,i,i,i
COC(=O)[C@]12C[C@H](CC(=O)NCc3cccc(C(F)(F)F)c3)C(=O)N(Cc3ccc(Cl)cc3Cl)C1=C[C@H](C(C)(C)C)O[C@@H]2C,i,i,i,i,i,i
O=C(CCc1ccccc1)N[C@H]1C(=O)CCC[C@]12C(=O)N(Cc1ccccc1)c1ccccc12,i,i,i,i,i,i
CC(=O)N1CCc2cc(S(=O)(=O)NC3CCN(C(=O)CCl)CC3)ccc21,i,i,i,i,i,i
Cc1ccc(C)c(SCC(=O)Nc2oc(C)c3c(C)n[nH]c(=O)c23)c1,i,i,i,i,22,i
C=C(NC(=O)C(=C)NC(=O)c1csc(C2=NC3c4csc(n4)C4NC(=O)c5csc(n5)C(C(C)(O)C(C)O)NC(=O)C5CSC(=N5)/C(=C/C)NC(=O)C(C(C)O)NC(=O)c5csc(n5)C3(CC2)NC(=O)C(C)NC(=O)C(=C)NC(=O)C(=C)NC(=O)C(C(C)C)NC2C=Cc3c(C(C)O)cc(nc3C2O)C(=O)OC4C)n1)C(N)=O (stereo not given),i,32.2,i,i,i,i
CCC(C)NC(=O)[C@@H]1CSC2c3ccccc3C(=O)N21 (stereo not given in full),i,i,i,i,21.3,i
Cc1ccc(N2C(=O)c3ccccc3C2Nc2ccc(S(=O)(=O)N3CCCCC3)cc2)nc1 (stereo not given),i,i,i,i,i,77
CCN(CC)CCn1c2ccccc2c2nc3ccccc3nc21,i,i,i,i,i,i
CC(COc1ccc(S(C)(=O)=O)cc1)CN1CCC(C(O)(c2ccccc2)c2ccccc2)CC1 (stereo not given),i,i,i,i,i,i
CC(C)CCNCC(O)CON=C1c2ccccc2-c2ccccc21 (stereo not given),i,i,i,i,i,25
CCC(Sc1nc(C)cc(C)n1)C(=O)NC1=NN=C(c2ccc(C)cc2)CS1 (stereo not given),i,i,i,i,49,i
C[C@H](CO)N1C[C@H](C)[C@@H](CN(C)C(=O)c2cnccn2)Oc2cc(C#CCC3CCCC3)ccc2S1(=O)=O,i,i,i,i,i,23
CCOC(=O)Cc1csc(NC(=O)c2c(-c3ccccc3)noc2C)n1,i,i,i,i,i,i
COC(=O)[C@]12C[C@H](CC(=O)NCc3ccc(C)o3)C(=O)N(Cc3ccccc3)C1=C[C@H](C1CCCC1)O[C@@H]2C,i,i,i,i,22,i
CCCCCn1c(=O)[nH]c2cc(C(=O)N3CCN(CC)CC3)ccc2c1=O,i,i,i,i,i,25
O=C1c2cccnc2C(=O)N1CO,i,i,i,i,i,i

# Bioassay records from PubChem.
